The source made the active and inactive calls. Rule as the data show it, unless noted: active = inhibition above about 30%; inactive = the rest.
Columns and labels:
[1] = reducers of endogenous Her2 protein level, primary screen, SKBR3 breast tumor cells, AlphaScreen, ATP viability (AID 461;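 active = Her2 level under about 52% in both replicate screens, with viability over 70% of control, limit read from the data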;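 as to Her2 level: lower value means less Her2 protein in the cells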;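 as to viability: percent of carrier control wells set as 100% viability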); settings: 18-24 h, measured here: SKBR3 viability, ATP luminescence, at 10 µM
[2] = biological target: Receptor tyrosine-protein kinase erbB-2 (Homo sapiens) (UniProt P04626); assay: as above; settings: 18-24 h, at 10 µM, stronger effect = lower value
Receptor tyrosine-protein kinase erbB-2 (Homo sapiens), sequence (P04626 whole entry, looked up): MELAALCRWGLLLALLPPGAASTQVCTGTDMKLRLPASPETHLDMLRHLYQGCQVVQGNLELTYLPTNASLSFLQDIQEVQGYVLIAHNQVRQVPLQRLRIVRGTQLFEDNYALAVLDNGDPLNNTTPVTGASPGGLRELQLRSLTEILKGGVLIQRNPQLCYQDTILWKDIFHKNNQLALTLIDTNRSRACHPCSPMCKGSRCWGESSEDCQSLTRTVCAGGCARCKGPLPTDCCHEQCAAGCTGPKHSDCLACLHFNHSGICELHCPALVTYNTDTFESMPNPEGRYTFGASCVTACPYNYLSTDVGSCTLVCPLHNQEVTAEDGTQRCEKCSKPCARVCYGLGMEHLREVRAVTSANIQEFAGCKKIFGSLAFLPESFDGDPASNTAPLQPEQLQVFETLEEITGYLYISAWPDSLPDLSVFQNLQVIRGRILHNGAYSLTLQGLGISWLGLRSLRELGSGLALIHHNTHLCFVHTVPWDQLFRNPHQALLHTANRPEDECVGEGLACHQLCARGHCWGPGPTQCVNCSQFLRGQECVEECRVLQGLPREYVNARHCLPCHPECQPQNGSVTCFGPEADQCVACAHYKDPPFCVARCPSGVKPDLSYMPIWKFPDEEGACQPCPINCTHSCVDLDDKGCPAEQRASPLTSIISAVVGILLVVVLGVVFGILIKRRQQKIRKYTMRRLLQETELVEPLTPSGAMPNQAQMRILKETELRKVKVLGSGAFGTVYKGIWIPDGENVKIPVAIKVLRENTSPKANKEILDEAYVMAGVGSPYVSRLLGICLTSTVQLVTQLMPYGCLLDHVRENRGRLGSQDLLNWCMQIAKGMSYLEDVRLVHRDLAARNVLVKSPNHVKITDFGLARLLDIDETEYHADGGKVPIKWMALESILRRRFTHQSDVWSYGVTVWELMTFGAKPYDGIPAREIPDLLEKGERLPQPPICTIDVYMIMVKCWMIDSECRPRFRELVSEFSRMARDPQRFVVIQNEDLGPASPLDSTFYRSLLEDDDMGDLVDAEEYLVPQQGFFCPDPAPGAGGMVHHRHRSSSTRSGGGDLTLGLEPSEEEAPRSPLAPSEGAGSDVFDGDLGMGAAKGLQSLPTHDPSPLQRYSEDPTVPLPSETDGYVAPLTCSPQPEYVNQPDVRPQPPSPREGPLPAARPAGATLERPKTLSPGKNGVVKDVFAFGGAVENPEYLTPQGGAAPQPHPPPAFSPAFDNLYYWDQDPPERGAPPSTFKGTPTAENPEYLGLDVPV

[3] = SK-BR-3 cell growth inhibitors, pilot screen, 24 h, human (AID 572;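 active = viability at or below 10% of carrier control in both of two separate runs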;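 also: compound exposure lasted between 18 and 24 h rather than exactly 24 h; 100% = carrier-treated control wells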); settings: SK-BR-3 viability, CellTiter-Glo luminescence, at 10 µM, stronger effect = lower value
[4] = HUVEC growth inhibition – cell-based, human, primary screen (AID 575;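 active = viability at or below 30% in both replicate assays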;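 also: 100% = median of untreated cell wells with 0.1% DMSO on each plate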); settings: HUVEC proliferation, CellTiter-Glo luminescence, 72 h; at 10 µM; stronger effect = lower value
Procedure, shortened: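 Test system – primary HUVEC, no more than 12 passages · Dosing – one dose, 10 µM final, 0.1% DMSO · Times – 72 h treatment at 37 °C · Measured by – ATP-based CellTiter-Glo luminescent read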

[5] = growth inhibitors of H69AR lung tumor, primary screen, human, duplicate replicates (AID 580;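 active = viability at or under a set limit in both replicates, limit being median viability minus 3 SD, cut at about 48% in these data, passing the limit was not always enough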;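 also: 100% = mean luminescence of untreated wells and 0% = no signal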); settings: H69AR lung tumor cells viability, ATP luminescence, 72 h; at 10 µM; stronger effect = lower value
[6] = reversal of MRP1-mediated doxorubicin resistance, pilot screen, H69AR cells, doxorubicin co-treatment (AID 601;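 active = viability loss from added drug above about 55%, and viability with drug at most 40%, in both replicates, limit read from the data, passing the limit was not always enough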); settings: CellTiter-Glo, 72 h, at 10 µM; for differential viability (reversal): stronger effect = higher value
[7] = 384-well plate pilot, post-Golgi transport modulator project, inhibition of yeast transport mutant growth (AID 636; in the data active = inhibition above about 31%); settings: absorbance 615 nm, about 18 h, stronger effect = higher value
[8] = growth suppression of yeast trafficking mutant, preliminary HTS, modulators of trafficking downstream of Golgi apparatus project, 1536-format plate, OD 615 nm (AID 637); settings: yeast transport mutant growth, absorbance 615 nm, 18 h; stronger effect = higher value
[9] = H69AR cells + 2 uM doxorubicin, measured here: viability with 2 uM doxorubicin, stronger effect = lower value
[10] = H69AR cells, compound alone cytotoxicity

Row | Compound | viability [1] | Her2 level [2] | viability [3] | viability [4] | viability [5] | differential viability (reversal) ([6]; H69AR cells + 2 uM doxorubicin) | viability [6, 9] | viability [6, 10] | inhibition [7] | inhibition [8]
1 | COc1ccc(-c2nn3c(-c4ccncc4)nnc3s2)cc1OC | 105% | 116% (inactive) | 105% (inactive) | 104% (inactive) | 99.2% (inactive) | -8.5% (inactive) | 108% | 99.2% | -0.39% (inactive) | 0.16% (inactive)
2 | CC1(C)OC(=O)C(=CNC(CCC(N)=O)C(=O)O)C(=O)O1 (stereo not given) | 100% | 110% (inactive) | 100% (inactive) | 109% (inactive) | 86.2% (inactive) | -14.4% (inactive) | 101% | 86.2% | 6.49% (inactive) | 5.4% (inactive)
3 | CCCC(C(=O)NCc1ccco1)N(C(=O)CNS(=O)(=O)c1ccc(Cl)cc1)C1CCCC1 (stereo not given) | 122% | 91% (inactive) | 122% (inactive) | 74.1% (inactive) | 82.7% (inactive) | -4.13% (inactive) | 86.8% | 82.7% | -0.13% (inactive) | 3.55% (inactive)
4 | CCCCC(=O)NCCNc1nc2c(c(=O)n(C)c(=O)n2C)n1Cc1ccccc1 | 116% | 83% (inactive) | 116% (inactive) | 99.3% (inactive) | 94.6% (inactive) | -4.03% (inactive) | 98.7% | 94.6% | -5.68% (inactive) | 2.06% (inactive)
5 | CCN1CCN(C(=O)c2ccc3c(=O)n(CCC4=CCCCC4)c(=O)[nH]c3c2)CC1 | 91% | 114% (inactive) | 91% (inactive) | 78.1% (inactive) | 84.7% (inactive) | 16.7% (inactive) | 67.9% | 84.7% | -8.29% (inactive) | -0.55% (inactive)
6 | Cc1c(C(=O)NCCC2=CCCCC2)oc2ccc(S(=O)(=O)N3CCC4(CC3)OCCO4)cc12 | 94.5% | 104% (inactive) | 94.5% (inactive) | 49.1% (inactive) | 48.1% (active) | -4.29% (inactive) | 52.4% | 48.1% | -10.8% (inactive) | -11.5% (inactive)
7 | CC1CCCCC1NC(=O)c1ccc(N2CCCC2=O)cc1 (stereo not given) | 112% | 106% (inactive) | 112% (inactive) | 111% (inactive) | 90.3% (inactive) | 7.01% (inactive) | 83.2% | 90.3% | -2.21% (inactive) | 2.79% (inactive)
8 | Cc1c(Br)c(C(F)(F)F)nn1CC(=O)NCCN1CCOCC1 | 122% | 100% (inactive) | 122% (inactive) | 108% (inactive) | 96.6% (inactive) | 10.3% (inactive) | 86.3% | 96.6% | -6.27% (inactive) | 2.1% (inactive)
9 | COc1ccc(C(=O)N(Cc2ccco2)C(C(=O)NC2CCCC2)c2ccc(O)cc2)cc1OC (stereo not given) | 77.5% | 85% (inactive) | 77.5% (inactive) | 76.8% (inactive) | 78.8% (inactive) | -1.66% (inactive) | 80.4% | 78.8% | -1.32% (inactive) | -8% (inactive)
10 | CN(C)S(=O)(=O)c1ccc(C(=O)NCc2cccs2)cc1 | 82% | 87% (inactive) | 82% (inactive) | 101% (inactive) | 101% (inactive) | 8.48% (inactive) | 92.8% | 101% | -4.05% (inactive) | 3.81% (inactive)
11 | COC(=O)C1CCN(C(=O)c2sc3nc(-c4ccc(F)cc4)cn3c2C)CC1 | 76.5% | 92% (inactive) | 76.5% (inactive) | 99.8% (inactive) | 100% (inactive) | 22.1% (inactive) | 77.9% | 100% | -1.07% (inactive) | 0.81% (inactive)
12 | Cc1cccc(-c2nnc(SCC#N)n2-c2cccc(Cl)c2)c1 | 90.5% | 83.5% (inactive) | 90.5% (inactive) | 104% (inactive) | 84.6% (inactive) | -3.93% (inactive) | 88.6% | 84.6% | -6% (inactive) | 0% (inactive)
13 | O=C(CSc1nc2ccccc2n1CC(=O)N1CCCC1)Nc1nccs1 | 106% | 93% (inactive) | 106% (inactive) | 98.4% (inactive) | 95.3% (inactive) | 16.4% (inactive) | 78.9% | 95.3% | -0.92% (inactive) | -6.73% (inactive)
14 | CCn1c(=O)n(CC(=O)N(C)Cc2ccccc2)c(=O)c2ccccc21 | 110% | 93.5% (inactive) | 110% (inactive) | 75.7% (inactive) | 91.8% (inactive) | 1.03% (inactive) | 90.8% | 91.8% | 1.18% (inactive) | -0.48% (inactive)
15 | O=C(CSc1nnc(Cc2cccs2)n1Cc1ccco1)Nc1cccc(Cl)c1 | 82.5% | 64% (inactive) | 82.5% (inactive) | 73.4% (inactive) | 87% (inactive) | -8.62% (inactive) | 95.6% | 87% | -3.38% (inactive) | -7.5% (inactive)
16 | O=C(O)c1[nH]nc2c1COc1ccccc1-2 | 93.5% | 92% (inactive) | 93.5% (inactive) | 109% (inactive) | 100% (inactive) | 7.14% (inactive) | 93.3% | 100% | -0.92% (inactive) | 2.95% (inactive)
17 | CCCC(=O)Nc1cccc(NC(=O)CN2CCN(c3ccccc3OC)CC2)c1 | 98.5% | 83% (inactive) | 98.5% (inactive) | 96.6% (inactive) | 82.9% (inactive) | -3.71% (inactive) | 86.6% | 82.9% | -5.81% (inactive) | -4.92% (inactive)
18 | CCOC(=O)c1nnc(-c2ccccc2)o1 | 101% | 87.5% (inactive) | 101% (inactive) | 86.1% (inactive) | 88.1% (inactive) | 9.09% (inactive) | 79% | 88.1% | -1.56% (inactive) | -1.43% (inactive)
19 | CN1CCCN(C(=O)c2cc(=O)[nH]c3ccccc23)c2nc3ccccc3nc21 | 114% | 90% (inactive) | 114% (inactive) | 84.2% (inactive) | 79.9% (inactive) | 0.575% (inactive) | 79.3% | 79.9% | -4.93% (inactive) | -2.79% (inactive)
20 | O=C(NCCN1CCOCC1)C1CC(=O)N(c2ccc(F)c(Cl)c2)C1 (stereo not given) | 124% | 111% (inactive) | 124% (inactive) | 100% (inactive) | 98.2% (inactive) | 3.27% (inactive) | 94.9% | 98.2% | -1.18% (inactive) | -4.03% (inactive)
21 | CCSCCNC(=O)c1cc(-n2cnnc2)ccc1Cl | 138% | 106% (inactive) | 138% (inactive) | 108% (inactive) | 86.3% (inactive) | 0.415% (inactive) | 85.9% | 86.3% | -3.47% (inactive) | -1.48% (inactive)
22 | O=C(C(c1ccccc1)c1ccccc1)N1CCN(Cc2ccccn2)CC1 | 81% | 112% (inactive) | 81% (inactive) | 84.7% (inactive) | 93.4% (inactive) | -0.39% (inactive) | 93.8% | 93.4% | -1.03% (inactive) | -5.83% (inactive)
23 | CCN(CC)S(=O)(=O)c1ccc(Cl)c(C(=O)OC)c1 | 97% | 93% (inactive) | 97% (inactive) | 99% (inactive) | 95.7% (inactive) | 4.65% (inactive) | 91% | 95.7% | -1.87% (inactive) | 2.9% (inactive)
24 | NC(=O)c1c(NC(=O)CN2CCCC2)sc2c1CCCC2 | 104% | 114% (inactive) | 104% (inactive) | 95.9% (inactive) | 91.3% (inactive) | 4.73% (inactive) | 86.6% | 91.3% | -0.8% (inactive) | -5.57% (inactive)
25 | CCC(NC(=O)Nc1cc(OC)c(OC)c(OC)c1)(C(F)(F)F)C(F)(F)F | 112% | 83.5% (inactive) | 112% (inactive) | 105% (inactive) | 93% (inactive) | -7.81% (inactive) | 101% | 93% | -4.47% (inactive) | 11% (inactive)
26 | Cn1c(SC/C=C/c2ccccc2)nnc1-c1cnccn1 | 80.5% | 102% (inactive) | 80.5% (inactive) | 114% (inactive) | 94.3% (inactive) | 10.3% (inactive) | 84% | 94.3% | 2.27% (inactive) | -5.48% (inactive)
27 | O=C(OCN1C(=O)c2ccccc2C1=O)c1ccc2c(=O)n3c(nc2c1)CCC3 | 109% | 85.5% (inactive) | 109% (inactive) | 112% (inactive) | 96.7% (inactive) | -0.565% (inactive) | 97.2% | 96.7% | -4.73% (inactive) | 14.8% (inactive)
28 | CN(C)c1ccc2c(c1)OC(N)=C(C#N)C2c1cccc(F)c1 (stereo not given) | 92% | 90.5% (inactive) | 92% (inactive) | 17.2% (active) | 34.7% (active) | -41% (inactive) | 75.7% | 34.7% | -3.24% (inactive) | 4.75% (inactive)
29 | Cc1nc(N2CCOCC2)[nH]c(=O)c1CCC(C)C | 120% | 82% (inactive) | 120% (inactive) | 87.7% (inactive) | 91.9% (inactive) | 0.88% (inactive) | 91% | 91.9% | -1.58% (inactive) | 1.11% (inactive)

— PubChem BioAssay
